Screening results from PubChem.
This is one part of a sample in which hits are shown more often than they occur.
TLR9-MyD88 block – inhibitors of TLR9-MyD88 association in cells, primary screen, cell-based, CHO, BLA complementation, fluorescence. Toll-like receptor 9 (Homo sapiens) + Myeloid differentiation primary response protein …. CCF4 FRET ratio. inhibition, % at 4.98 µM. actives 0.21% (n = 340,000). AID 504734, 2011;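 active = inhibition above the mean over all tested compounds plus 3 SD, cut at about 21% in these data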;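 also: 0% = DMSO only wells and 100% = clavulanate BLA inhibitor control wells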
Target sequence (Q99836 whole entry, looked up): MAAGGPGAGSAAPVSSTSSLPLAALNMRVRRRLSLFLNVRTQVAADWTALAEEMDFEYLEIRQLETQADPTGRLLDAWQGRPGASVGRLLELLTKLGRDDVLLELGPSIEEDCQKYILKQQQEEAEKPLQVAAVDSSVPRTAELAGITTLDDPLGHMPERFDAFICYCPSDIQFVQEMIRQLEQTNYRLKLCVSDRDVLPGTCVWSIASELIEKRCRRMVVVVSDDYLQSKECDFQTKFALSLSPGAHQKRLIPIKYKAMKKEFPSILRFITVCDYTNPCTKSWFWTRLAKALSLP
Target sequence (Q9NR96 whole entry, looked up): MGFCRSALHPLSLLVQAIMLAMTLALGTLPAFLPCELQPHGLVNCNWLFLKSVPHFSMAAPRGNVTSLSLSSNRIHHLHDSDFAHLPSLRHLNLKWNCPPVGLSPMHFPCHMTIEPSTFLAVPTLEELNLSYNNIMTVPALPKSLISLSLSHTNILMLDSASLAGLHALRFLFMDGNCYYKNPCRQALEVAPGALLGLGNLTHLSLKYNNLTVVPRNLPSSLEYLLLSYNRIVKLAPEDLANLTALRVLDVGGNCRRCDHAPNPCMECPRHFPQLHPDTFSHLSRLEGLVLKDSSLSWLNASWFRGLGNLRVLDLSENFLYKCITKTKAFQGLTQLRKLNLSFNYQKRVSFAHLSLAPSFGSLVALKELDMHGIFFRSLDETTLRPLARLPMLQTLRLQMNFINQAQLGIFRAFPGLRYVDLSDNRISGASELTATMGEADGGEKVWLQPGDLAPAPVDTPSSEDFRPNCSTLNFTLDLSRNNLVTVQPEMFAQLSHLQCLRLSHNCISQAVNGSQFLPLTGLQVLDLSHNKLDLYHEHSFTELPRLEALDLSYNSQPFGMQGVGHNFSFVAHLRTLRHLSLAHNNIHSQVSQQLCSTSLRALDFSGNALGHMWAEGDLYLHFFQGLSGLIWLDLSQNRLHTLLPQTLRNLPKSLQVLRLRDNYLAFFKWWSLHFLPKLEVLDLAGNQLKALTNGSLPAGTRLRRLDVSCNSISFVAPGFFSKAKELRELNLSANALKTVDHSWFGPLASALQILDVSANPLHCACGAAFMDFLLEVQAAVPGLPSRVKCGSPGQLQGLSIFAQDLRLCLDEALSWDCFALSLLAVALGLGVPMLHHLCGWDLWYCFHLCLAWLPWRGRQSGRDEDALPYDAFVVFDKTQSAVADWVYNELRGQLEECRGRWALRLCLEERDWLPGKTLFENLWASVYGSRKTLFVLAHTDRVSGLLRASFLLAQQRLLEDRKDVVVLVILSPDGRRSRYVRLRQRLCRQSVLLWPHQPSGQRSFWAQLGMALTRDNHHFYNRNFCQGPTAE
CHOP UPR activ – activators of apoptotic CHOP UPR arm, primary screen, cell-based, CHO-CHOP luciferase reporter, luminescence, uHTS | UPR activation; percent of tunicamycin response over DMSO baseline | activation, % at 10 µM | actives 0.34% (n = 330,000) | AID 449763, 2010;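 active = at 10 µM dose, activation of 40% or more, normalized to positive control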;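 also: 100% = tunicamycin at 10 µg/mL and 0% = DMSO alone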
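Material: CHO-CHOP cells, stable luciferase reporter of PERK-eIF2a-CHOP signalling; quantity: 500 reporter cells seeded per well; buffer or medium: F12 medium containing 10% fetal bovine serum; compound: one dose, 10 µM in 0.5% DMSO; incubation: 6 h compound treatment, 37 °C; measured by: Steady-Glo luciferase luminescence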
CHOP inh – inhibitors of CHOP promoter induction, primary screen, cell-based, unfolded protein response, luciferase reporter; CHO-K1 CHOP-promoter luciferase, tunicamycin-induced, 15-18 h; inhibition, % at 10 µM; actives 3.8% (n = 220,000); AID 2732, 2010;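 active = compounds that reduced the stress-induced luciferase reporter signal by more than about 70% of percent inhibition, limit read from the data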;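 also: 0% = tunicamycin plus vehicle and 100% = wells without tunicamycin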
UPR XBP1 act – activators of adaptive XBP1 UPR arm, primary screen, cell-based, CHO-XBP1 luciferase reporter, luminescence, uHTS; IRE1-XBP1 UPR activation; percent of tunicamycin response, DMSO as zero; activation, % at 20 µM; actives 0.33% (n = 330,000);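 active = versus positive control, 20 µM dose yields 30% or more activation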;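 also: 100% = tunicamycin at 10 µg/mL and 0% = DMSO only wells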
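Material: CHO-XBP1 cells stably carrying IRE1-XBP1-driven luciferase reporter / Amount: 1000 cells per well / Compound: 20 µM, 1% DMSO / Times: 6 h treatment, 37 °C / Detection: luciferase luminescence / Measure: % activation of reporter signal versus tunicamycin and DMSO controls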
NOD2 RIPK2 PPI – NOD2-RIPK2 binding disruptors in cells, primary screen, fluorescence, CHO cells, BLA complementation; Receptor-interacting serine/threonine-protein kinase 2 (Homo sapiens), O43353; CCF4 ratio; inhibition, % at 4.98 µM; actives 0.38% (n = 360,000); in the data active = inhibition above about 21%;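 also: 0% = vehicle only and 100% = reference blocker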
TLR4 MyD88 comp – inhibitors of TLR4-MyD88 association in cells, primary screen, cell-based, HeLa CL3-4, BLA complementation, FRET ratio; Toll-like receptor 4 (Homo sapiens) + Myeloid differentiation primary response protein …; HeLa CL3-4 TLR4/MyD88 BLA complementation; inhibition, % at 8.4 µM; actives 0.18% (n = 200,000); AID 861, 2007; in the data active = inhibition above about 25%;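 also: 0% = vehicle and 100% = reference inhibitor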
XBP1 UPR conf – IRE1-XBP1 UPR arm activators, confirmation, cell-based, CHO-XBP1 luciferase reporter, luminescence, single concentration | actives 63% (n = 1,000) | activation, % at 20 µM | AID 485299, 2010 | shares compounds with UPR XBP1 act;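 active = reporter signal at least 30% of the positive control's activation in two or more of four replicate wells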;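 also: plate controls were DMSO negative control for no effect and tunicamycin 10 µg/mL positive control for full effect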
Active calls of the source: *; nt = no result shown.

SMILES	TLR9-MyD88 block	CHOP UPR activ	CHOP inh	UPR XBP1 act	NOD2 RIPK2 PPI	TLR4 MyD88 comp	XBP1 UPR conf
COc1ccc(N2C(c3ccsc3)=Cc3cc4c(cc3C2c2c[nH]c3ccccc23)OCO4)cc1 (centres undefined)	nt	nt	nt	nt	5.8	nt	nt
NC(=S)NN=C(Cc1ccccc1)Cc1ccccc1	8.4	0.0	10.4	6.3	-1.7	1.8	nt
CCn1ncc(Br)c1C(=O)Nc1ccn(C23CC4CC(CC(C4)C2)C3)n1	-12.3	1.2	-4.6	0.1	2.9	-13.1	nt
CCC1CCc2c(sc3nc(SCC(=O)NCc4ccco4)n(-c4ccccc4)c(=O)c23)C1 (centres undefined)	-0.3	2.7	29.1	43.2*	8.3	11.3	70.2*
COc1ccc(NC(=O)CSc2nc3n[nH]c(C)c3c(=N)n2-c2ccc(Cl)c(C)c2)cc1OC	6.1	8.0	nt	34.4*	1.9	nt	17.1
CC(=O)Nc1ccc(S(=O)(=O)Nc2ccc(Cc3ccncc3)cc2)cc1	-1.3	0.8	nt	4.2	-5.3	nt	nt
CCOC(=O)C1CCN(Cc2ccccc2C(F)(F)F)CC1	-3.8	0.3	27.2	-0.7	-22.2	-3.8	nt
CC(=O)Nc1cccc(C(=O)NN2C(=O)NC3(CCC(C)CC3)C2=O)c1 (centres undefined)	-14.1	nt	nt	nt	-17.1	nt	nt
Oc1ccc(Br)cc1-c1cc(-c2ccccc2Cl)[nH]n1	-2.2	3.3	-31.9	3.0	0.3	nt	nt
CC(C)c1ccc(C2C3=C(COC3=O)Nc3cc4c(cc32)OCO4)cc1 (centres undefined)	7.7	3.7	-24.8	42.6*	-1.1	2.0	93.4*
CCOC(=O)c1c(/N=C/C2=C(O)CC(C)(C)CC2=O)sc(C(C)=O)c1C	-9.4	0.8	51.3	3.5	-9.2	-3.9	nt
C/C(=N\NC(=O)c1c[nH]c2ccccc12)c1ccc2c(c1)OCO2	4.3	0.3	-0.4	3.9	-8.6	-1.2	nt
CCOC(=O)C1CCC/C1=N\NC(=O)CN(c1cc(OC)ccc1OC)S(=O)(=O)c1ccccc1 (centres undefined)	2.0	2.2	nt	-4.0	-1.8	nt	nt
CN(C)CCCn1cnc2c(c1=N)C(c1ccccc1)c1ccc3ccccc3c1O2 (centres undefined)	-2.2	18.5	nt	32.1*	10.7	nt	127.1*
COc1ccc(-c2coc3cc4oc(=O)cc(-c5ccccc5)c4cc23)cc1F	-3.7	0.7	-14.6	41.1*	2.3	-0.9	125.0*
COc1cccc(C(=O)Oc2ccccc2/C=C\C(=O)c2cc3ccccc3o2)c1	4.9	nt	44.5	nt	9.8	12.4	nt
CNC(=O)[C@H]1O[C@@H](n2cnc3c(NCc4ccc(N)cc4)ncnc32)C(O)[C@H]1O (some centres undefined)	nt	nt	-27.9	nt	nt	nt	nt
CC(=O)c1cccc(NC(=S)N2CCN(CCN3C(=O)c4cccc5cccc(c45)C3=O)CC2)c1	4.8	36.0	-12.0	158.7*	3.0	9.1	-0.6
CCOC(=O)C1=C(C)N=c2s/c(=C3/C(=O)Nc4ccccc43)c(=O)n2C1c1ccc(C)cc1 (centres undefined)	9.4	2.1	46.8	117.9*	15.0	-11.7	68.8*
COCCn1c(C)c(C)c(S(=O)(=O)c2ccccc2)c1N	3.8	-0.5	nt	-2.5	1.0	nt	nt
O=C(CSc1ncnc2sc3c(c12)CCC3)Nc1ccccc1C(=O)O	-2.8	3.9	10.8	-2.1	-13.8	nt	nt
C=CC[C@@H](CC(=O)N[C@@H](CO)Cc1ccccc1)C(=O)NC[C@@H](OC(=O)[C@@H](CC=C)Cc1ccc(F)cc1)c1ccccc1	-4.3	5.2	nt	31.7*	-11.3	nt	1.9
CCc1ccc(N(CC)C(=O)c2cn(C)c(=O)c3ccccc23)cc1	-6.0	0.5	nt	5.5	0.7	nt	nt
COC(=O)c1sc(-c2ccccc2)cc1NC(=O)c1ccc(F)cc1	-4.6	14.3	48.0	61.3*	-1.2	-5.9	22.5
CCC(C)(C)C1CCC2(CC1)NC(=O)N(CC(=O)N1CCN(S(=O)(=O)c3cc(C)ccc3C)CC1)C2=O (centres undefined)	1.7	4.1	nt	81.0*	-2.0	nt	107.0*
SMILES	TLR9-MyD88 block	CHOP UPR activ	CHOP inh	UPR XBP1 act	NOD2 RIPK2 PPI	TLR4 MyD88 comp	XBP1 UPR conf
Cc1ccc(-c2cc(C(F)F)nc3sc4c(=O)[nH]cnc4c23)cc1	0.4	26.4	nt	43.6*	-6.4	nt	18.6
COc1ccc(NC2CC(=O)N(c3cc([N+](=O)[O-])ccc3C)C2=O)cc1 (centres undefined)	-2.2	-0.7	-2.2	-1.9	-15.0	-3.7	nt
O=C(Nc1ccc2oc(-c3ccccc3Cl)nc2c1)c1cncc(Br)c1	-0.6	4.1	70.5*	32.4*	-9.6	1.3	80.0*
CC(C)c1ccc(/C=C/C(=O)Nc2nc3ccc([N+](=O)[O-])cc3s2)cc1	-4.1	16.6	53.2	50.1*	-4.0	9.2	32.4*
COc1ccccc1C(=O)NCCC(=O)OCC(=O)Nc1ccc(S(N)(=O)=O)cc1	-2.1	-0.3	nt	-3.4	1.2	nt	nt
COc1cccc(/C=N/Nc2ccc([N+](=O)[O-])cn2)c1O	11.7	17.4	nt	64.8*	4.5	nt	63.5*
C#CCCOC(=O)N1C2=NC(C(=O)OC)=C(C(=O)OC)[C@@H]3N(Cc4ccccc4)c4ccccc4[C@]23C[C@H]1C(=O)OC	8.1	0.1	27.1	3.8	-4.3	nt	nt
CCOC(=O)c1cc(-c2ccccc2)sc1NC(=O)c1ccc(OC)cc1	nt	35.9	24.5	150.8*	nt	-1.6	118.0*
CNc1cncc(-c2cccc(C(=O)N(C)C)c2)n1	nt	nt	nt	nt	-6.9	nt	nt
Clc1ccc(-n2ncc3c(NCc4ccco4)ncnc32)cc1	-9.7	-0.2	57.8	5.6	8.7	11.6	nt
COc1ccc(Cn2c(-c3ccccc3C)nc3c(c(=O)c4ccccc4n3C)c2=O)cc1	4.9	8.1	nt	40.6*	-0.7	nt	1.9
COc1cccc(C2Nc3ccc4ccccc4c3C3=C2C(=O)CCC3)c1O (centres undefined)	-0.5	1.7	nt	57.0*	3.0	nt	7.5
CC1(C)CC(Cc2ccccc2C(F)(F)F)N(C(=O)OC(C)(C)C)C1 (centres undefined)	nt	nt	nt	nt	10.6	nt	nt
Cc1ccc2c(c1)C(=O)C(=O)N2Cc1ccc(Cl)cc1	-5.5	4.6	nt	37.2*	20.4	nt	29.9*
C=CCc1ccccc1OCC(O)CNC(=O)c1ccccc1C(=O)O (centres undefined)	0.9	0.4	-18.0	-0.5	-3.8	nt	nt
Cc1cc(C)n(C(=O)c2ccc([N+](=O)[O-])cc2Cl)n1	0.5	0.7	nt	-0.2	-4.0	nt	nt
COC(=O)c1[nH]c2cc(OC)c(OC)cc2c1/C=N/Nc1ccccc1	6.0	9.0	nt	35.9*	-3.7	nt	12.1
Cc1ccc(CN(C)C(=O)c2c(C)nn(-c3ccccc3)c2C)cc1	7.3	0.3	nt	3.1	-6.3	nt	nt
CC(=O)Nc1ccc(S(=O)(=O)Nc2nc3ccc(C)cc3s2)cc1	-0.2	1.6	3.6	-0.2	-0.9	-11.4	nt
COc1ccc(NC(=O)CSc2nnc(C)c3ccccc23)cc1	6.7	1.8	nt	-1.0	-7.3	nt	nt
